ChEMBL document CHEMBL4513216, “Probing the Open Global Health Chemical Diversity Library for Multistage-Active Starting Points for Next-Generation Antimalarials” (ACS Infect Dis, 2020)

Assay: Toxicity liver stage against HepG2, at 10uM
Type: cell-based
Design: test concentration 10 uM, cell line HepG2-A16-CD81EGFP
Settings: human, HepG2-A16-CD81EGFP cells; read-out: INHIBITION
In short: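 Uninfected HepG2-A16-CD81EGFP cells, 3 × 10^3 per well, 1536-well, plated on prespotted compound at 10 μM final, parasite-free screening media added to match infected plates; puromycin 10 μM positive, DMSO 0.5% negative; run in parallel with 48 h PbLuc assay at 37 °C, 5% CO2; viability by CellTiter-Glo luminescence, normalized to controls.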

Compound	cytotoxicity at 10 µM [%]
c1cncc(-c2nnc([C@H]3CCN(CC4CC4)C3)o2)c1	9.06
CN(C)c1ccc(C(CNS(=O)(=O)c2cccs2)N2CCCC2)cc1 (centres undefined)	2.31
Cc1cc(=O)[nH]c(-n2nc(C)c(CCC(=O)Nc3nc(C)cs3)c2C)n1	5.61
O=C(Cn1cccn1)Nc1ccc(N2CCOCC2)cc1	-2.51
c1cnc(N2C[C@H](OCC3CCOCC3)[C@H]3COC[C@H]32)nc1	-1.92
Cn1nnc2c1C(COCC1CC1)CN(C(=O)[C@H]1CCCO1)C2 (some centres undefined)	-8.01
O=C(c1ncn2c1CNS(=O)(=O)c1ccccc1-2)N1CCCCCC1	9.79
Cc1cccc(COC[C@H]2CC[C@H]3[C@H](CCN3Cc3ccco3)O2)n1	-172
COc1cccc(CN2CCCC3(CCN(C(=O)c4ccco4)C3)C2)c1 (centres undefined)	6.34
O=C(NCCn1cccn1)c1nnc2ccccc2n1	-2.41
CCn1nc(C)c2nc(C(C)C)nc(NCCc3ccc(O)cc3)c21	18.1
Cc1cc(C(=O)N(C)Cc2cnn(C)c2C)n(C)n1	8.19
CS(=O)(=O)N1CC(c2n[nH]c3ncccc23)C1	-23.4
Cc1cc(N2CCOCC(Cc3ccc4[nH]ccc4c3)C2)ncn1 (centres undefined)	-3.77
OCC1CCCN(Cc2c(C3CCCC3)[nH]c3ncccc23)C1 (centres undefined)	6.35
Cc1nnsc1C(=O)N1CC[C@H](c2ccccc2)[C@@H]2[C@H]1CCCCN2C	-17.6
CCOc1nnc(CN(CC)CC(=O)Nc2c(F)cccc2F)s1	-2.62
Cn1cnnc1S(=O)(=O)Cc1cc(Cl)c2c(c1)OCO2	-36.6
COC(=O)c1cccc(C(=O)N(CCC#N)CC(C)(C)C)c1	7.72
Cc1nc(CN2CCCC(C)(CO)C2)no1 (centres undefined)	5.89
Cc1cc(C)n(CCN2CCC(N(C)Cc3noc(C4CC4)n3)C2)n1 (centres undefined)	-2.92
CN1CCN(c2ccc(NCc3ccsc3)cn2)CC1	2.97

Compound	cytotoxicity at 10 µM [%]
Cc1nc(NS(=O)(=O)c2ccc(C)c(Br)c2)no1	11.2
N#Cc1cccc(CNCCC(=O)N2CCc3sccc3C2)c1	1.04
CCc1cccc(OCCn2cccc(C#N)c2=O)c1	9.04
COc1ccc(-c2nnc(C(C)N3CCC4(CC3)OCCO4)o2)cc1 (centres undefined)	12.5
CCN(C(=O)CN1CCCN(c2nc(C)ns2)CC1)C1CC1	-4.08
Cc1cnn(C2CN(CCOc3cccc(C#N)c3)C2)c1	5.62
c1csc(CCNC2CCc3ncnn3C2)c1 (centres undefined)	17.3
Cc1noc(C(C)N2CCN(c3ncnc4sccc34)CC2)n1 (centres undefined)	8.38
CC(C)c1noc(C(C)S(=O)(=O)Cc2nc(C3CC3)no2)n1 (centres undefined)	-0.828
COc1ccc(CN(C)CCS(=O)(=O)c2ccc(Cl)cc2)cc1OC	2.68
CCC(=O)CNC(=O)CCn1nc2ccccn2c1=O	9.5
COCCNC(=O)Nc1cc2c(cc1SC)OCCO2	-3.59
NC(=O)C1CCN(C(=O)C2SCCc3sccc32)CC1 (centres undefined)	-6.02
NC(=O)C1CCCN1Cc1cccc(NC(=O)c2cc(Cl)cc(Cl)c2)c1 (centres undefined)	21.3
COc1ccc(C(=O)N2CCOCC2c2ccc(C)o2)cc1 (centres undefined)	-2.24
CN(Cc1ccco1)Cc1ccccc1CNC(=O)c1cnc[nH]1	2.6
CC(=O)NCCc1ccc(S(=O)(=O)N(C)C(C)CC(C)C)s1 (centres undefined)	-1.88
CN(C)CCN(Cc1ccc(Cl)cc1)C(=O)c1cnccn1	-1.85
O=C(NC1CC1)c1cc(NC(=O)N2CCOCC2)ccc1Cl	-4.15
CC(NC(=O)c1ccnn1C)c1ccc(OCC2CC2)c(F)c1 (centres undefined)	48.8
Cc1ccc(-n2cc(S(=O)(=O)Nc3cccc(C(=O)O)c3C)cn2)cc1	-1.74
CCNC(=O)CN1CCC(OCC2CCCO2)CC1 (centres undefined)	-3.78

Compound	cytotoxicity at 10 µM [%]
CN(C)c1nc(N)nc(CN2CCCC2c2cccs2)n1 (centres undefined)	5.21
NC(=O)NC(=O)CCSCc1coc(-c2ccc(F)cc2)n1	-7.45
Cc1cc(O)ncc1NS(=O)(=O)c1cccc(F)c1F	0.753
CN(Cc1ccncc1)C(CO)c1cccc(F)c1 (centres undefined)	2.35
Cc1oc(-c2ccccc2)nc1CN1CCC(c2ccnn2C)CC1	15.6
COc1ccc(C(N)=O)cc1NCc1ncc(-c2cccs2)o1	8.2
COc1ccc(C(N)=O)cc1NCc1nc(-c2cccs2)oc1C	1.83
O=C(COCCOc1ccccc1)Nc1ccnn1CC1CCOC1 (centres undefined)	1.88
CCCN(C)CC1CCN(c2ncc(Br)cn2)C1 (centres undefined)	-6.68
Cc1noc(-c2cccnc2N(C)Cc2cscn2)n1	-4.23
CC(C)(C)n1cc(C(=O)O)c(-c2ccc(F)cc2F)n1	6.92
COCC(=O)NCCC(=O)N1CCN(S(=O)(=O)c2ccc(Br)cc2)CC1	-38.2
CSCC(=O)Nc1ncn(Cc2cccc(Br)c2)n1	-12
Cc1cc(CN2CC[C@H]3C[C@@H](c4nc(C5CC5)cs4)O[C@@H]3C2)no1	-104
O=S(=O)(C1CC1)N1Cc2nccn2CC(Cn2cncn2)C1 (centres undefined)	1.02
COCCn1c2c(ccc1=O)CC(NC(=O)c1cscn1)CC2 (centres undefined)	-97
Cc1occc1C(=O)N1CC[C@H]2C[C@@H](c3nnc(C4CC4)o3)O[C@@H]2C1	-111
Cc1cccc(C(=O)N2CCn3c(CN4CCN(C)CC4)cnc3C2)n1	-75.2
CC(C)CCN1CCc2nc(N3CCOCC3)nc(NC(C)C)c2C1	-113
CCCN1CCc2nc(N3CCOCC3)nc(NC(C)C)c2C1	-111
COc1ccc(CN2CCC3(CC2)CCN(c2ncccn2)CC3)cc1	-1.08
CC[C@@H](CO)Nc1nccc(-c2c[nH]c3cc(C(=O)OC)ccc23)n1	67.7

Compound	cytotoxicity at 10 µM [%]
Fc1ccc(CC2CCN(Cc3cscn3)CC2)cc1	-7.27
CC1CCCCN1C(=O)c1coc(COc2cccc3cnccc23)n1 (centres undefined)	-143
O=C(O)c1cccnc1N1CCN(Cc2ccc(F)cc2)C(CCO)C1 (centres undefined)	12.3
c1ccc(-c2cccc(N3CCC(NCCc4cscn4)CC3)c2)cc1	3.58
CC1(C)CC(CC(=O)N2CC(C)(C)[C@@](C)(O)C2)CC(C)(C)N1	-4.84
O=C(NC1CC1)c1ccnc(N2CCOC(c3ccc(Cl)cc3)C2)c1 (centres undefined)	4.44
Cc1cnc(N2CCC(c3ccccc3)CC2)nc1-c1ccnn1C	4.68
O=C(CC1=CSC2=NCCN12)N1CCCC(CCc2cccc(F)c2)C1 (centres undefined)	5.21
CC(C)(C)c1ncc(C(=O)NCCSc2ccccn2)c(O)n1	-0.494
O=C(c1ccc(S(=O)(=O)NCC(F)F)cc1)N1C[C@H]2CNC[C@H]2C1	-13
OC1CCN([C@@H]2CCN(c3nc(-c4ccccc4)no3)C[C@H]2O)CC1	-9.88
Cc1ccccc1C(=O)NC[C@@H]1CCN(C(=O)C2(O)CCCC2)C[C@H]1O	-38.7
CC(=O)C(C)CC(=O)N(Cc1cccc(C)c1)C(C)C (centres undefined)	-3.73
Cc1cc(N2CCC(n3cc(CN4CCC[C@@H]4CO)nn3)CC2)ccn1	4.9
CC(C)n1cc(C(=O)NCCCc2csc(N)n2)cn1	-4.36
O=C(O)c1ccc(CC2CCN(Cc3ccc(-c4cc[nH]n4)o3)C2)cc1 (centres undefined)	6.37
CN(C)CCC(Nc1nc(N)nc2c1CCNCC2)c1ccccc1 (centres undefined)	-4.32
COc1ccccc1[C@@H]1CN(Cc2ccc3nsnc3c2)C[C@H]1C(=O)O	-4.18
CCOCCN(CCOCC)c1nc(C)nc2sccc12	-126
CCC[C@H]1CN(c2nc(CO)cs2)C[C@@H]1NC(=O)C1(COC)CC1	-2.87
CC(C)(C)CN1CCCC2(CCN(C(=O)c3cn[nH]c3)C2)C1 (centres undefined)	2.87
CCc1nc(C)c(CN2CCOC(CCCC(C)C)C2)[nH]1 (centres undefined)	-20

Compound	cytotoxicity at 10 µM [%]
Cc1ccccc1-n1cc(-c2ccnc(N[C@H](CO)C(C)C)n2)cn1	4.43
CC(Cn1cncn1)NC(=O)c1cn(Cc2ccccc2F)nn1 (centres undefined)	-1.62
Cc1nc(N2CCCCC2)ncc1-c1cc(=O)[nH]c(N2CCCC2)n1	1
CSc1nccc(N2CCC3(CCCN(Cc4cccc(C)c4)C3)C2)n1 (centres undefined)	12.1
O[C@@H]1CN(c2nc3ccccc3s2)CC[C@H]1c1ccc2c(c1)OCO2	52.7
CS(=O)(=O)c1snnc1C1CCN(Cc2ccncc2)CC1	2.31
CCn1ccnc1CN1CCN(Cc2cccc(C#N)c2)CC1	-22.3
Cc1ccnc(NC(=O)c2ccc(-n3ncc(C#N)c3N)cc2)c1	1.22
CCCn1nc2c(cc1=O)CN(CCS(C)(=O)=O)CC2	-8.87
COc1cc2c(cc1CNCc1cccnc1-n1cccn1)OC(C)C2 (centres undefined)	4.6
CN(C)CCOCc1nnc2n1CCN(Cc1ccc(F)cc1)CC2	-5.63
Cc1ncnc2c1CCN(C(=O)c1ccncc1F)CC2	-71.1
O=C(C1CC1)N1CCC2(CC1)COCCN2Cc1ccc(F)cc1	-69.4
O=C(Cc1ccccn1)N1CCN2C[C@H](OCCN3CCCC3)C[C@H]2C1	-77.2
Cc1ccc(N2CC[C@@H]3[C@@H]2CCN3C(=O)Cc2ccccc2)nn1	-93.1
CCN(CC)c1ccc2ccc(C(=O)N3CCCCO3)cn12	5.33
O=C1COC2(CCN(c3ncccn3)CC2)CN1	12.9
CN(C)C(=O)NC[C@@H]1OC[C@H]2CN(Cc3cccc(F)c3)CC[C@H]21	4.93
O=C1CC2(CCCCN2C(=O)Cc2ccccc2)CN1c1cccnc1 (centres undefined)	-2.71
c1cc(CO[C@@H]2CC[C@H]3[C@H]2OCCN3CC2CCOCC2)ccn1	26.9
COc1ccc(CN2C[C@@H]3COC[C@@H](N4CCN(C)CC4)[C@@H]3C2)cc1	-103
